Columns and labels:
[1] = system: HT-29; assay: Cytotoxicity against human HT-29 cells at 100 uM after 2 days by sulforhodamine B assay; type: functional; conditions: HT-29, 48 h
Summary of the method: (§1)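 Five human cancer lines (HT-29, DU-145, A-549, SK-MEL-2, SK-OV-3) seeded at 3–7 × 10³ cells/well; compounds at 100 µM added in duplicate; 37 °C, 5% CO₂, two days. Fixed with formalin, SRB stained, washed with 1% acetic acid, dye solubilized in 10 mM unbuffered Tris base; OD at 520 nm. Read-out is % inhibition.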

[2] = system: DU-145; assay: Cytotoxicity against human DU145 cells at 100 uM after 2 days by sulforhodamine B assay; type: functional; conditions: DU-145, 48 h; summary of the method: as §1
[3] = system: HT-29; assay: Growth inhibition of human HT-29 cells after 2 days by MTT assay; type: functional; conditions: HT-29, 48 h
Summary of the method: (§2)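 HT-29 and DU-145 cells seeded at 5 × 10⁴ cells/mL; serial concentrations added in duplicate; 37 °C, 5% CO₂, two days. MTT dye (Cell Titer96) for up to 4 h at 37 °C, then solubilization/stop mix overnight at room temperature; OD at 570 nm. GI₅₀ = concentration giving 50% growth inhibition; mean ± SEM of three or more experiments; doxorubicin as internal standard.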

[4] = system: DU-145; assay: Growth inhibition of human DU145 cells after 2 days by MTT assay; type: functional; conditions: DU-145, 48 h; summary of the method: as §2
[5] = target: T1, Aurora kinase A (Homo sapiens) (UniProt O14965); assay: Inhibition of human Aurora A at 10 uM
T1 sequence (whole entry): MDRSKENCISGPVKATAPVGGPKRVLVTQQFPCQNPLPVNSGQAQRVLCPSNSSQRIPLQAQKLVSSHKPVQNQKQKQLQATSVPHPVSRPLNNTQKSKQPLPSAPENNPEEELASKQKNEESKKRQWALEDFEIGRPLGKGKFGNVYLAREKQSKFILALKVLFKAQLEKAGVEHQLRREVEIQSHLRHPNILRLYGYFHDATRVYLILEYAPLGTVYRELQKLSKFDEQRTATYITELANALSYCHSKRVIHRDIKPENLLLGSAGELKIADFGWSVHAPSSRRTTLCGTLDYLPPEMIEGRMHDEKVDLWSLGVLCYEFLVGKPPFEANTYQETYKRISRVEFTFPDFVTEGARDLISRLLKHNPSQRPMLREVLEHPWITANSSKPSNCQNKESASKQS

[6] = target: Glycogen synthase kinase-3 beta (Homo sapiens) (UniProt P49841); assay: Inhibition of human GSK3-beta at 10 uM
[7] = target: Epidermal growth factor receptor (Homo sapiens) (UniProt P00533); assay: Inhibition of human EGFR assessed as remaining enzyme activity at 10 uM; values are per cent of control
[8] = target: T1, Aurora kinase A (Homo sapiens); assay: Inhibition of human Aurora A assessed as remaining enzyme activity at 10 uM; values are per cent of control
[9] = target: Glycogen synthase kinase-3 beta (Homo sapiens) (UniProt P49841); assay: Inhibition of human GSK3-beta assessed as remaining enzyme activity at 10 uM; values are per cent of control
[10] = target: Platelet-derived growth factor receptor alpha (Homo sapiens) (UniProt P16234); assay: Inhibition of human PDGFRalpha assessed as remaining enzyme activity at 10 uM; values are per cent of control
Platelet-derived growth factor receptor alpha (Homo sapiens), sequence (P16234 whole entry): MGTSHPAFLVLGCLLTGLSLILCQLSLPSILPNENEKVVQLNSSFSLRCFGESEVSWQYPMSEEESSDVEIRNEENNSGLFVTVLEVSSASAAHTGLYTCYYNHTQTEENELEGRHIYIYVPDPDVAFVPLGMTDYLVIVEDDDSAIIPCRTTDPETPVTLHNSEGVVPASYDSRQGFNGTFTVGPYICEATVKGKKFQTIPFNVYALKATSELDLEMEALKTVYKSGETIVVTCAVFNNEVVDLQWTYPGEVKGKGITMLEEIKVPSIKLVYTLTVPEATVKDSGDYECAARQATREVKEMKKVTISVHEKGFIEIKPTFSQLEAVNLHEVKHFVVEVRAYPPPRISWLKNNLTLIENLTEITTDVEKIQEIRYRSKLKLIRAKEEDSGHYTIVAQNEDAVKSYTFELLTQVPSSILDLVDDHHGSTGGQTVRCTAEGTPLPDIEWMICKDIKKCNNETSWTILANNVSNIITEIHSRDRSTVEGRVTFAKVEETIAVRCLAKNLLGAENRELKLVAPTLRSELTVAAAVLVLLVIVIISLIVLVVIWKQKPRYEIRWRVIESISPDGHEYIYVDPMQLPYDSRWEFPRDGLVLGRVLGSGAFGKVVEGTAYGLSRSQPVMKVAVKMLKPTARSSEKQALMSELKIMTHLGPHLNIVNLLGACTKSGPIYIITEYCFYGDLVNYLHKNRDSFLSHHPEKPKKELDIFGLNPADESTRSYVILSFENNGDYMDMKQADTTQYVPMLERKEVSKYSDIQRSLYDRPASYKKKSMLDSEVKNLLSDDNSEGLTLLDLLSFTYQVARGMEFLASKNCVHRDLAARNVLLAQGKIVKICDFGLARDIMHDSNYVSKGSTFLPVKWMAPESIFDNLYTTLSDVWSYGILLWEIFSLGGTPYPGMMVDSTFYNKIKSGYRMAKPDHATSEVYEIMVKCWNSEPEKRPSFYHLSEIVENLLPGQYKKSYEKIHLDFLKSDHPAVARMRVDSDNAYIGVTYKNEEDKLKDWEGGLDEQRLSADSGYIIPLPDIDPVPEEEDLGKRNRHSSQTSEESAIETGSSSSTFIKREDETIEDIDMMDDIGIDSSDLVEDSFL

Epidermal growth factor receptor (Homo sapiens), sequence (P00533 whole entry): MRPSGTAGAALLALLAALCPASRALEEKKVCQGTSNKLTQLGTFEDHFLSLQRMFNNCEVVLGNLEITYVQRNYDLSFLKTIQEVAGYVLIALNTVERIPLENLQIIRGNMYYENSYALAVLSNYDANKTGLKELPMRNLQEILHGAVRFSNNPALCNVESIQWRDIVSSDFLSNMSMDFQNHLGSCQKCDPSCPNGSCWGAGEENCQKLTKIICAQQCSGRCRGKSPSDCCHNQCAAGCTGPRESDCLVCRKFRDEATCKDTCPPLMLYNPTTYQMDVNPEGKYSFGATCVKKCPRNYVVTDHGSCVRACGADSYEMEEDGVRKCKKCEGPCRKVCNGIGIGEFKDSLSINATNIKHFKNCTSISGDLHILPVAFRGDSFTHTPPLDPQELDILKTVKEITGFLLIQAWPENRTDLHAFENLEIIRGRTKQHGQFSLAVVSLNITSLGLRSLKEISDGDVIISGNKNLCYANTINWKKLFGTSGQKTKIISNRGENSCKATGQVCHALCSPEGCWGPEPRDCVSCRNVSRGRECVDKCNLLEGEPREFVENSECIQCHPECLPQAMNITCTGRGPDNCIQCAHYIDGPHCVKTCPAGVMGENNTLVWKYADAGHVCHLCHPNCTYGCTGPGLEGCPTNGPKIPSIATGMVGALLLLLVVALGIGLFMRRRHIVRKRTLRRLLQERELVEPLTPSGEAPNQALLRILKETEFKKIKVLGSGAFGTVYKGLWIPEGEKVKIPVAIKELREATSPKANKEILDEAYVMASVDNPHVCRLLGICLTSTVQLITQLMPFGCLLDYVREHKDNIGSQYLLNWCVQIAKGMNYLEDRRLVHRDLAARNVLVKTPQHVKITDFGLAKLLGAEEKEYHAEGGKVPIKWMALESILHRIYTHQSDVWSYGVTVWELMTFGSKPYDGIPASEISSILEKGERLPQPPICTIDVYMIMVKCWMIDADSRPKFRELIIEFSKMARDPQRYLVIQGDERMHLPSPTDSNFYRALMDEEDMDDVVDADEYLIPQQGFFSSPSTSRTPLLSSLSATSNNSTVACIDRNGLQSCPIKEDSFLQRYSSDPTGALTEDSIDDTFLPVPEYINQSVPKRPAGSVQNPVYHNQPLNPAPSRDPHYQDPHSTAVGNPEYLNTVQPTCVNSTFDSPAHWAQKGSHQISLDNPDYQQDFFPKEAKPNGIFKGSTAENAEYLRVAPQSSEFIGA
Glycogen synthase kinase-3 beta (Homo sapiens), sequence (P49841 whole entry, looked up): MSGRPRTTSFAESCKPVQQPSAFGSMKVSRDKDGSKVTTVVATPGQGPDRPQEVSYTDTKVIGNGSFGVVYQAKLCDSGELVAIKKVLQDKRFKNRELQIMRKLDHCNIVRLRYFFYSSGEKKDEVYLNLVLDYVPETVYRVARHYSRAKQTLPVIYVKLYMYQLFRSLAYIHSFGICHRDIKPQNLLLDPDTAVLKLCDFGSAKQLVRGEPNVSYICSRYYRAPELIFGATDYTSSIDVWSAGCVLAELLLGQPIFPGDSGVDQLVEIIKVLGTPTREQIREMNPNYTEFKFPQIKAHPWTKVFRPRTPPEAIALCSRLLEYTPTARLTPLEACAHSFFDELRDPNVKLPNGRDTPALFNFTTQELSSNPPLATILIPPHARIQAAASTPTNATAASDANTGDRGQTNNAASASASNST

## Cc1cccc(C(=O)Nn2c(CC3CCCCC3)nc3c(-c4ccc(Cl)cc4)n[nH]c3c2=O)c1
[1]
  inhibition at 100 µM: 88.7%
[2]
  inhibition at 100 µM: 85.9%
[3]
  GI50: 0.44 µM
[4]
  GI50: 1.07 µM
[5]
  inhibition: 82%
[6]
  inhibition: 89%
[7]
  residual activity: 85%
[8]
  residual activity: 18%
[9]
  residual activity: 11%
[10]
  residual activity: 95%

## O=C(Cc1ccccc1)Nn1c(CC2CCCCC2)nc2c(-c3ccc(Cl)cc3)n[nH]c2c1=O
[1]
  inhibition at 100 µM: 85.5%
[2]
  inhibition at 100 µM: 79.8%
[3]
  GI50: 6.39 µM
[4]
  GI50: 15.1 µM
[5]
  inhibition: 74%
[6]
  inhibition: 89%
[7]
  residual activity: 113%
[8]
  residual activity: 26%
[9]
  residual activity: 11%
[10]
  residual activity: 77%

## CCCCc1nc2c(-c3ccc(Cl)cc3)n[nH]c2c(=O)n1NC(=O)c1ccccc1
[1]
  inhibition at 100 µM: 89.5%
[2]
  inhibition at 100 µM: 93%
[3]
  GI50: 0.71 µM
[4]
  GI50: 29.1 µM
[5]
  inhibition: 84%
[6]
  inhibition: 89%
[7]
  residual activity: 86%
[8]
  residual activity: 16%
[9]
  residual activity: 11%
[10]
  residual activity: 105%

## CCCCCc1nc2c(-c3ccc(Cl)cc3)n[nH]c2c(=O)n1NC(=O)c1cccc(C)c1
[1]
  inhibition at 100 µM: 90.5%
[2]
  inhibition at 100 µM: 88.8%
[3]
  GI50: 5.37 µM
[4]
  GI50: 12.9 µM
[5]
  inhibition: 93%
[6]
  inhibition: 94%
[7]
  residual activity: 82%
[8]
  residual activity: 7%
[9]
  residual activity: 6%
[10]
  residual activity: 92%

## CCCCCc1nc2c(-c3ccc(Cl)cc3)n[nH]c2c(=O)n1NC(=O)c1ccccc1
[1]
  inhibition at 100 µM: 90.1%
[2]
  inhibition at 100 µM: 88.7%
[3]
  GI50: 2.26 µM
[4]
  GI50: 22.1 µM
[5]
  inhibition: 91%
[6]
  inhibition: 92%
[7]
  residual activity: 76%
[8]
  residual activity: 9%
[9]
  residual activity: 8%
[10]
  residual activity: 99%

Source: ChEMBL document CHEMBL1154962, “Novel 6-N-arylcarboxamidopyrazolo[4,3-d]pyrimidin-7-one derivatives as potential anti-cancer agents” (2010)
